Measurements: ChEMBL document CHEMBL1132442, “Preparation and characterization of novel trans-[PtCl(2)(amine)(isopropylamine)] compounds: cytotoxic activity and apoptosis induction in ras-transformed cells” (J Med Chem, 1999)

What follows are substances tested on Vero (assay: Cytotoxicity against […] cell line VERO(obtained by MTT assay).).
Format: functional, cell-based, Chlorocebus sabaeus
How it was run: (§1)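 MTT survival assay: compounds added to cultured cells at final 0–200 μM, read 24 h later by absorbance at 520 nm. IC50 from plots of % survival versus concentration (μM). Quadruplicate experiments. Compound stocks 1 mg/mL in PBS, freshly prepared.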

Point of comparison: “Trans-[PtCl2(isopropylamine)(propylamine)]”, IC50 52 µM. Against it:
- TRANSPLATIN — 2.8-fold higher, 148 µM
- Trans-[PtCl2(butylamine)(isopropylamine)] — within 1.5-fold, 46 µM
- CISPLATIN — within 1.5-fold, 50 µM

These substances were tested on HL-60 (assay: Cytotoxicity against human promyelocytic leukemia cell line HL-60 (obtained by MTT assay).).
Format: functional, cell-based
How it was run: as §1

Point of comparison: “Trans-[PtCl2(isopropylamine)(propylamine)]”, IC50 20 µM. Against it:
- TRANSPLATIN — 2.5-fold higher, 50 µM
- Trans-[PtCl2(dimethylamine)isopropylamine)] (tdmaipa) — within 1.5-fold, 17 µM
- Trans-[PtCl2(butylamine)(isopropylamine)] — within 1.5-fold, 18 µM
- CISPLATIN — within 1.5-fold, 25 µM

The substances below were run on Jurkat (assay: Cytotoxicity against human acute T-cell leukemia cell line JURKAT (obtained by MTT assay).).
Format: functional, cell-based
How it was run: as §1

Point of comparison: CISPLATIN, IC50 7 µM. Against it:
- Trans-[PtCl2(isopropylamine)(propylamine)] — within 1.5-fold, 5 µM
- TRANSPLATIN — 3.1-fold higher, 22 µM
- Trans-[PtCl2(dimethylamine)isopropylamine)] (tdmaipa) — within 1.5-fold, 5 µM
- Trans-[PtCl2(butylamine)(isopropylamine)] — the same, 7 µM

These substances were tested on Vero (assay: Cytotoxicity against […] cell line VERO (obtained by MTT assay).).
Format: functional, cell-based, Chlorocebus sabaeus
How it was run: as §1

“Trans-[PtCl2(dimethylamine)isopropylamine)] (tdmaipa)” gave an IC50 of 47 µM.

The substances below were run on HeLa (assay: Cytotoxicity against human cervix epithelial carcinoma cell line HeLa (obtained by MTT assay).).
Format: functional, cell-based
How it was run: as §1

Point of comparison: “Trans-[PtCl2(butylamine)(isopropylamine)]”, IC50 35 µM. Against it:
- Trans-[PtCl2(isopropylamine)(propylamine)] — within 1.5-fold, 43 µM
- TRANSPLATIN — 2.5-fold higher, 89 µM
- Trans-[PtCl2(dimethylamine)isopropylamine)] (tdmaipa) — within 1.5-fold, 32 µM
- CISPLATIN — within 1.5-fold, 38 µM

What follows are substances tested on PAM212 (assay: Cytotoxicity against murine keratinocytes transformed with the H-ras oncogene Pam212-ras (cis-DDP resistant) (obtained by MTT assay).).
Format: functional, cell-based, Mus musculus
How it was run: as §1

Point of comparison: “Trans-[PtCl2(dimethylamine)isopropylamine)] (tdmaipa)”, IC50 6 µM. Against it:
- Trans-[PtCl2(isopropylamine)(propylamine)] — 5.3-fold higher, 32 µM
- TRANSPLATIN — 27-fold higher, 164 µM
- Trans-[PtCl2(butylamine)(isopropylamine)] — 3.5-fold higher, 21 µM
- CISPLATIN — 26-fold higher, 156 µM

Each substance was assayed on PAM212 (assay: Cytotoxicity against normal murine keratinocytes Pam212 (obtained by MTT assay).).
Format: functional, cell-based, Mus musculus
How it was run: as §1

Point of comparison: “Trans-[PtCl2(butylamine)(isopropylamine)]”, IC50 71 µM. Against it:
- Trans-[PtCl2(isopropylamine)(propylamine)] — within 1.5-fold, 50 µM
- TRANSPLATIN — 1.7-fold higher, 123 µM
- Trans-[PtCl2(dimethylamine)isopropylamine)] (tdmaipa) — within 1.5-fold, 56 µM
- CISPLATIN — 1.6-fold higher, 114 µM
